Columns and labels:
[1] = target: MRG15 CD (Homo sapiens, UniProt Q9UBU8); test: NMR titration of 15N-labeled MRG15 CD with methyllysine peptides/ligands; assay type: binding
[2] = target: T1, Pf1 PHD1 (Homo sapiens, UniProt Q96QT6); assay type: binding; conditions: even at molar concentrations; unpublished data
[3] = test system: Pf1 PHD2; test: NMR titration of Pf1 PHD2 with small molecule mimics of histone modifications; assay type: binding, human; conditions: unpublished data
[4] = target: T1, Pf1 PHD1; test: Pulldown of GST-Pf1 PHD1 with biotinylated histone H3 peptides; assay type: binding; conditions: GST-Pf1 PHD1 (residues 53–103); wash 50 mM Tris pH 7.5, 150 mM NaCl, 0.05% NP-40; SDS-PAGE, Coomassie
Method in brief: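 GST-Pf1 PHD1 (53–103) and GST-Pf1 PHD2 (268–319) came from E. coli and were eluted from glutathione resin with glutathione. They were incubated with an array of biotinylated histone H3 peptides on avidin beads. Washes also held 0.3 mg/ml BSA and 1 mM DTT. Bound protein was resolved by SDS-PAGE.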

[5] = test system: Pf1 PHD1/MBD (residues 48–241); test: NMR of 15N-labeled Pf1 PHD1/MBD with MRG15 proteins; assay type: binding, human; conditions: equimolar; 20 mM Tris pH 7.5, 50 mM NaCl, 10 μM ZnSO4, 15 mM DTT, 0.2% NaN3, 25 °C

T1 sequence (Q96QT6 48-116): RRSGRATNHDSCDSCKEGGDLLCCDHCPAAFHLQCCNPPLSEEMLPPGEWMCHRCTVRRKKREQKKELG
MRG15 CD, sequence (Q9UBU8 1-90 isoform Q9UBU8-2): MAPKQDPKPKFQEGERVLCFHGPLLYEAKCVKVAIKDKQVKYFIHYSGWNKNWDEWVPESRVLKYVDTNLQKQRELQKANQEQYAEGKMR

| Molecule | interaction with Pf1 PHD2 in NMR titrations [3] | binding to Pf1 PHD1 in pulldown [4] | further results |
| --- | --- | --- | --- |
| C[N+](C)(C)CCCC[C@H](N)C(=O)O [trimethyllysine] | lack of any interaction | – | Kd [1]: 11 ± 3.3 mM; perturbations in the MRG15 CD NMR spectrum ([1]; pH 7.5, 25 °C): induced a similar pattern of perturbations in the NMR spectrum of MRG15 CD as the aforementioned peptides; interaction with Pf1 PHD1 in NMR titrations [2]: neither trimethyllysine nor acetyllysine interacted with Pf1 PHD1 |
| N[C@@H](COP(=O)(O)O)C(=O)O [phosphoserine] | lack of any interaction | – | – |
| H3 peptides spanning residues 27–46: biotinylated H3 peptide spanning residues 27–46 | – | failed to do so | – |
| MRG15 MRG: MRG domain of MRG15 (residues 155–323) | – | – | effect on 15N-Pf1 PHD1/MBD spectrum [5]: disappearance of resonances corresponding to the PHD1 domain |
| CC(=O)NCCCC[C@H](N)C(=O)O [acetyllysine] | lack of any interaction | – | interaction with Pf1 PHD1 in NMR titrations [2]: neither trimethyllysine nor acetyllysine interacted with Pf1 PHD1 |
| dimethylarginine | lack of any interaction | – | – |
| 18–37: biotinylated H3 peptide spanning residues 18–37 | – | failed to do so | – |
| C[C@@H](OP(=O)(O)O)[C@H](N)C(=O)O [phosphothreonine] | lack of any interaction | – | – |
| H3 peptide spanning residues 1–20: unmodified biotinylated histone H3 peptide spanning residues 1–20 | – | bound to Pf1 PHD1 | – |
